Reference: ChEMBL document CHEMBL1152789, “Synthesis of 2-(5-((5-(4-chlorophenyl)furan-2-yl)methylene)-4-oxo-2-thioxothiazolidin-3-yl)acetic acid derivatives and evaluation of their cytotoxicity and induction of apoptosis in human leukemia cells” (Bioorg Med Chem, 2009)
Calls of active or inactive are those of the source. The rule behind the calls is not given here.

Assays:
[1] = system: REH; test: Cytotoxicity against human REH cells after 72 hrs by MTT assay; type: functional, cell-based
In short: (§1)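 Log-phase cells (1 × 10⁴/well) were plated in triplicate in RPMI 1640 with 10% heat-inactivated FBS and penicillin/streptomycin, at 37 °C in 5% CO2. Cells were treated with 10, 100 or 250 µM compound and harvested at 48 and 72 h. MTT (5 mg/ml) was added at 37 °C, formazan was dissolved in DMF/SDS detergent, and A570 was read minus a medium blank. Viability is expressed as % of DMSO vehicle, and IC50 was estimated at 72 h.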

[2] = system: K562; test: Cytotoxicity against human K562 cells after 72 hrs by MTT assay; type: functional, cell-based; details: K562, 72 h; in short: as §1
[3] = system: K562; test: Cytotoxicity against human K562 cells at >= 100 uM after 48 to 72 hrs by MTT assay; type: functional, cell-based; in short: as §1
[4] = system: REH; test: Cytotoxicity against human REH cells at >= 100 uM after 48 to 72 hrs by MTT assay; type: functional, cell-based; in short: as §1
[5] = system: K562; test: Cell cycle arrest in human K562 cells assessed as change in cell cycle pattern after 48 hrs by PI staining based flow cytometry; type: functional
In short: (§2)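 K562 cells, 0.75 × 10⁵ cells/ml, incubated at 37 °C with 10, 50 and 100 µM compound for 48 h, with a DMSO vehicle control. Cells were washed, fixed in 70% ethanol, RNase A treated, and stained with propidium iodide for half an hour before flow cytometry. At least 10,000 cells were acquired per sample, and G0/G1 (subG1), G1, S and G2/M fractions were read from the DNA histograms.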

[6] = system: K562; test: Cell cycle arrest in human K562 cells assessed as accumulation at G0/G1 phase after 48 hrs by PI staining based flow cytometry; type: functional; in short: as §2
[7] = system: K562; test: Cell cycle arrest in human K562 cells assessed as decline of G1 phase after 48 hrs by PI staining based flow cytometry; type: functional; in short: as §2
[8] = system: K562; test: Cell cycle arrest in human K562 cells assessed as decline of G2/M phase after 48 hrs by PI staining based flow cytometry; type: functional; in short: as §2
[9] = system: K562; test: Induction of apoptosis in human K562 cells assessed as chromosomal DNA fragmentation at 100 uM after 72 hrs by agarose gel electrophoresis; type: functional, cell-based
In short: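 K562 cells were cultured with 10, 50 or 100 µM compound for 72 h, with a DMSO lane as control. Genomic DNA was extracted, resuspended in TE buffer, and run on a 1% agarose gel at 30 V for 6 h. Laddering or smearing was viewed by ethidium bromide staining.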

`N#Cc1cc(NC(=O)CN2C(=O)/C(=C/c3ccc(-c4ccc(Cl)cc4)o3)SC2=S)ccc1C(F)(F)F` was tested, and the IC50 [1] was > 250 µM and the IC50 [2] was > 250 µM.

`CCCCCCNC(=O)CN1C(=O)/C(=C/c2ccc(-c3ccc(Cl)cc3)o2)SC1=S` was tested, and the IC50 [1] was 55 µM, the Activity [3] was “Active” and the Activity [4] was “Active”. It also gave an IC50 [2] of 50 µM.

For `O=C(CN1C(=O)/C(=C/c2ccc(-c3ccc(Cl)cc3)o2)SC1=S)Nc1nnn[nH]1`, the IC50 [1] was 50 µM, the Activity [3] was “Active” and the Activity [4] was “Active”. For the same molecule, the IC50 [2] was 52 µM.

With `COc1ccc(CNC(=O)CN2C(=O)/C(=C/c3ccc(-c4ccc(Cl)cc4)o3)SC2=S)cc1` the IC50 [1] was 44 µM, the Activity [5] was “Dose-dependent effect” and the Activity [6] was “Active”. For the same molecule, the Activity [7] was “Active”, the Activity [8] was “Active” and the Activity [9] was “Active”. For the same molecule, the Activity [3] was “Active”, the Activity [4] was “Active” and the IC50 [2] was 40 µM.

For `Cc1cccc(CNC(=O)CN2C(=O)/C(=C/c3ccc(-c4ccc(Cl)cc4)o3)SC2=S)c1`, the IC50 [1] was 53 µM, the Activity [5] was “Dose-dependent effect” and the Activity [6] was “Active”. For the same molecule, the Activity [7] was “Active”, the Activity [8] was “Active” and the Activity [3] was “Active”. The Activity [4] was “Active” and the IC50 [2] was 48 µM.

With `N#Cc1ccc(NC(=O)CN2C(=O)/C(=C/c3ccc(-c4ccc(Cl)cc4)o3)SC2=S)cc1` the IC50 [1] was 90 µM and the IC50 [2] was 85 µM.

`O=C(CN1C(=O)/C(=C/c2ccc(-c3ccc(Cl)cc3)o2)SC1=S)NCc1ccccc1Cl` was tested, and the IC50 [1] was 70 µM, the Activity [3] was “Active” and the Activity [4] was “Active”. The IC50 [2] was 64 µM.

With `Cc1ccc(CNC(=O)CN2C(=O)/C(=C/c3ccc(-c4ccc(Cl)cc4)o3)SC2=S)cc1` the IC50 [1] was 45 µM, the Activity [3] was “Active” and the Activity [4] was “Active”. The IC50 [2] was 45 µM.

With `O=C(CN1C(=O)/C(=C/c2ccc(-c3ccc(Cl)cc3)o2)SC1=S)NCc1ccc(C(F)(F)F)cc1` the IC50 [1] was 170 µM and the IC50 [2] was 155 µM.

In the case of `O=C(CN1C(=O)/C(=C/c2ccc(-c3ccc(Cl)cc3)o2)SC1=S)NCc1ccc(Br)cc1`, the IC50 [1] is reported as 75 µM, the Activity [3] is reported as “Active” and the Activity [4] is reported as “Active”. The IC50 [2] was 68 µM.

`O=C(CN1C(=O)/C(=C/c2ccc(-c3ccc(Cl)cc3)o2)SC1=S)NCc1ccc(F)cc1` gave an IC50 [1] of 165 µM and an IC50 [2] of 150 µM.
